Some results are limits rather than exact numbers.

The first experiment has as its system RAW264.7. Kind of experiment: Cytotoxicity against LPS-stimulated mouse RAW264.7 cells after 24 hrs by MTT assay. To be noted: RAW264.7, 24 h. In kind it is cell-based. Put shortly:
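RAW264.7 in 96-well plates left untreated or exposed to compounds at various concentrations for 24 h. MTT (5 mg/mL) added 4 h before end. Lysis buffer (10% SDS, 50% DMF, pH 7.2) applied 6 h, absorbance read at 570 nm.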
In general terms: Formazan colour is commonly taken as a measure of viable cells.
Take `CS(=O)(=O)Oc1coc2cc(O)cc(O)c2c1=O`: the IC50 – broadly, the concentration at which inhibition is half-maximal – is greater than 100 µM. The molecule `O=C(Oc1coc2cc(O)cc(O)c2c1=O)c1ccccc1` came in with an IC50 greater than 100 µM. Molecule `COc1ccc(C(=O)Oc2coc3cc(O)cc(O)c3c2=O)cc1` showed an IC50 greater than 100 µM. Still for that read-out and setting: then `Cc1ccccc1C(=O)Oc1coc2cc(O)cc(O)c2c1=O`, with greater than 100 µM; and `Cc1ccc(S(=O)(=O)Oc2coc3cc(O)cc(O)c3c2=O)cc1`, with greater than 100 µM. The molecule `O=c1c(CO)coc2cc(O)cc(O)c12` had an IC50 greater than 100 µM. Consider `O=c1c(O)coc2cc(O)cc(O)c12`, for which the IC50 is greater than 100 µM.

`CC(=O)Oc1coc2cc(O)cc(O)c2c1=O` displayed a concentration for half-maximal inhibition (IC50) greater than 100 µM. `CCCCC(=O)Oc1coc2cc(O)cc(O)c2c1=O`: the IC50 was greater than 100 µM.

As to `CCCCCCCCC(=O)Oc1coc2cc(O)cc(O)c2c1=O`, the IC50 is greater than 100 µM.

A further experiment has as its system RAW264.7. As to the kind of experiment: Antiinflammatory activity in LPS-stimulated mouse RAW264.7 cells assessed as inhibition of nitric oxide production after 24 hrs by Griess reagent. In kind it is functional, cell-based. As to conditions: RAW264.7, 24 h.
On to `CS(=O)(=O)Oc1coc2cc(O)cc(O)c2c1=O`, for which the IC50 was found to be 53.7 µM. Same read-out and setting: the figure for `O=C(Oc1coc2cc(O)cc(O)c2c1=O)c1ccccc1` is 86.6 µM. On the same count and under the same terms, the figure for `COc1ccc(C(=O)Oc2coc3cc(O)cc(O)c3c2=O)cc1` is 47.2 µM; for `Cc1ccccc1C(=O)Oc1coc2cc(O)cc(O)c2c1=O` it is 17 µM.

As to `Cc1ccc(S(=O)(=O)Oc2coc3cc(O)cc(O)c3c2=O)cc1`, the IC50 came out at 19.2 µM. Take `O=c1c(CO)coc2cc(O)cc(O)c12`: the concentration for half-maximal inhibition (IC50) is greater than 100 µM. Regarding `O=c1c(O)coc2cc(O)cc(O)c12`, the IC50 was greater than 100 µM. Consider `CC(=O)Oc1coc2cc(O)cc(O)c2c1=O`, for which the IC50 amounted to 60 µM. Consider `CCCCC(=O)Oc1coc2cc(O)cc(O)c2c1=O`, for which the IC50 worked out at 60.4 µM. On the same count and under the same terms, the figure for `CCCCCCCCC(=O)Oc1coc2cc(O)cc(O)c2c1=O` is 62.2 µM; for `O=c1cc(-c2ccc(O)cc2)oc2cc(O)cc(O)c12` [APIGENIN] it is 7.7 µM. As for `CCn1cc(-c2ccc(O)cc2)c(=O)c2c(O)cc(O)cc21` [AZAISOFLAVONE], the IC50 was 7.8 µM. Take `O=c1c(-c2ccc(O)cc2)coc2cc(O)cc(O)c12` [GENISTEIN]: the IC50 stood at 26 µM. As for `O=c1cc(-c2ccc(O)c(O)c2)oc2cc(O)cc(O)c12` [LUTEOLIN], the IC50 was found to be 10.4 µM.

(Values after ChEMBL document CHEMBL1156242, “Synthesis of a novel series of diphenolic chromone derivatives as inhibitors of NO production in LPS-activated RAW264.7 macrophages” (Bioorg Med Chem, 2010).)
